# Laboratory results published in ChEMBL document CHEMBL4673343, “Lythrum salicaria Ellagitannins Stimulate IPEC-J2 Cells Monolayer Formation and Inhibit Enteropathogenic Escherichia coli Growth and Adhesion” (J Nat Prod, 2020).
# The source made the active and inactive calls. The calls are words filed in the database; no cut-off is given here.
# Assays:
# IPEC-J2 [1] = experiment: Induction of porcine IPEC-J2 cells monolayer development assessed as increase in transepithelial electrical resistance at 20 uM after 6 days by voltammetric method; type: functional, cell-based; details: Sus scrofa domesticus, time 6.0 day
# Method in brief: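 IPEC-J2 cells were seeded at 5 × 10^5/insert (0.4 μm PET) and cultured until TEER exceeded 1 kΩ cm2 (day 7). Apical medium was then replaced with 20 μM compound or PBS and renewed at day 10, with basolateral medium changed in parallel. TEER was read with an EVOM2 chopstick electrode at days 10 and 13. Mann–Whitney test versus PBS.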
# IPEC-J2 [2] = experiment: Induction of claudin-4 protein expression in porcine IPEC-J2 cells at 20 uM after 6 days by Western blot analysis; type: functional, cell-based; details: Sus scrofa domesticus, time 6.0 day
# Method in brief: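 Inserts were treated apically with 20 μM from day 7, with medium renewed at day 10. At day 13 cells were lysed and protein equalized by BCA, then run on SDS–PAGE and transferred to nitrocellulose. Blots were probed with mouse anti-claudin 4 and an HRP secondary and detected by ECL. Band intensity was normalized to β-actin and expressed as fold over PBS control.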
# Escherichia coli [3] = experiment: Antibacterial activity against Escherichia coli by two-fold serial dilution method; type: functional
# Escherichia coli [4] = experiment: Antibacterial activity against heat labile toxin gene positive Escherichia coli; type: functional
# Escherichia coli [5] = experiment: Antibacterial activity against heat stable toxin gene positive Escherichia coli; type: functional
# Escherichia coli [6] = experiment: Antibacterial activity against invasive E gene positive Escherichia coli; type: functional
# Escherichia coli [7] = experiment: Antibacterial activity against Escherichia coli; type: functional
# Method in brief: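 Strains: enteropathogenic E. coli O147:K89:K88 (Abbotstown) and non-fimbriated DSM 2840. Both were subcultured in BHI with shaking at 37 °C for 2 days, then inoculated at 10^4 CFU/mL final in BHI microplates. Extract stock was in water and pure compounds in DMSO, tested at 20–2000 μg/mL (extract), with ciprofloxacin as positive control. Plates were sealed for anaerobic conditions at 37 °C, and OD690 was read every 5 min for 24 h. MIC-level wells were plated on BHI agar (48 h). Three independent experiments were run in triplicate.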
# Escherichia coli [8] = experiment: Antibacterial activity against Shiga-like toxin positive Escherichia coli; type: functional
# Escherichia coli [9] = experiment: Antibacterial activity against Escherichia coli ATCC 25922; type: functional
# Escherichia coli [10] = experiment: Antibacterial activity against Escherichia coli IFO 3972; type: functional
# Escherichia coli [11] = experiment: Growth inhibition of Escherichia coli 0147:K89:K88 infected in porcine IPEC-J2 cells assessed as inhibition of EPEC adhesion 100 uM preincubated for 24 hrs followed by compound wash subsequently infected with bacteria by CFDA-SE staining based flow cytometric analysis; type: functional; details: 0147:K89:K88, IPEC-J2, in Sus scrofa
# Method in brief: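 IPEC-J2 cells were seeded at 10^5/well and grown 7 days. On day 8 they were treated 24 h, then washed twice with warm PBS and given antibiotic-free medium. Infection used CFDA-SE-labelled (1 mM, 120 min, 37 °C) O147:K89:K88 at MOI 100 for 45 min, followed by three PBS washes and trypsinization. Flow cytometry measured MFI over 10 000 events. Mean ± SD of three experiments in triplicate; Dunnett's test versus PBS.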
# Escherichia coli [12] = experiment: Growth inhibition of Escherichia coli 0147:K89:K88 measured every 5 mins for 24 hrs by turbidometric analysis; type: functional; details: time hrs <=24
# Method in brief: (§1)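 Strains were revived from cryostocks and passaged twice daily in BHI with shaking at 37 °C over 2 days. Double-strength BHI plus diluted test stock (compounds in DMSO, 0.22 μm filtered), inoculum at final 10^4 CFU/mL, film-sealed for anaerobic conditions, 37 °C in plate reader. OD690 was read every 5 min for 24 h; lag time came from the lag-exponential method. Three independent experiments were run, each in triplicate.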
# Escherichia coli [13] = experiment: Growth inhibition of Escherichia coli DSM 2840 assessed as lag time at 500 uM measured every 5 mins for 24 hrs by turbidometric analysis (reference value: 312 min); type: functional; details: time hrs <=24; method in brief: as §1
# Escherichia coli [14] = experiment: Growth inhibition of Escherichia coli DSM 2840 assessed as lag time at 200 uM measured every 5 mins for 24 hrs by turbidometric analysis (reference value: 312 min); type: functional; details: time hrs <=24; method in brief: as §1
# Escherichia coli [15] = experiment: Growth inhibition of Escherichia coli DSM 2840 assessed as lag time at 100 uM measured every 5 mins for 24 hrs by turbidometric analysis (reference value: 312 min); type: functional; details: time hrs <=24; method in brief: as §1
# Escherichia coli [16] = experiment: Growth inhibition of Escherichia coli DSM 2840 assessed as lag time at 50 uM measured every 5 mins for 24 hrs by turbidometric analysis (reference value: 312 min); type: functional; details: time hrs <=24; method in brief: as §1
# Escherichia coli [17] = experiment: Growth inhibition of Escherichia coli DSM 2840 assessed as lag time at 10 uM measured every 5 mins for 24 hrs by turbidometric analysis (reference value: 312 min); type: functional; details: time hrs <=24; method in brief: as §1
# Escherichia coli [18] = experiment: Growth inhibition of Escherichia coli DSM 2840 assessed as lag time at 20 uM measured every 5 mins for 24 hrs by turbidometric analysis (reference value: 312 min); type: functional; details: time hrs <=24; method in brief: as §1
# Escherichia coli [19] = experiment: Growth inhibition of Escherichia coli DSM 2840 assessed as lag time at 5 uM measured every 5 mins for 24 hrs by turbidometric analysis (reference value: 312 min); type: functional; details: time hrs <=24; method in brief: as §1
# Escherichia coli [20] = experiment: Growth inhibition of Escherichia coli 0147:K89:K88 assessed as lag time at 500 uM measured every 5 mins for 24 hrs by turbidometric analysis (reference value: 300 min); type: functional; details: time hrs <=24; method in brief: as §1
# Escherichia coli [21] = experiment: Growth inhibition of Escherichia coli 0147:K89:K88 assessed as lag time at 200 uM measured every 5 mins for 24 hrs by turbidometric analysis (reference value: 300 min); type: functional; details: time hrs <=24; method in brief: as §1
# Escherichia coli [22] = experiment: Growth inhibition of Escherichia coli 0147:K89:K88 assessed as lag time at 100 uM measured every 5 mins for 24 hrs by turbidometric analysis (reference value: 300 min); type: functional; details: time hrs <=24; method in brief: as §1
# Escherichia coli [23] = experiment: Growth inhibition of Escherichia coli 0147:K89:K88 assessed as lag time at 50 uM measured every 5 mins for 24 hrs by turbidometric analysis (reference value: 300 min); type: functional; details: time hrs <=24; method in brief: as §1
# Escherichia coli [24] = experiment: Growth inhibition of Escherichia coli 0147:K89:K88 assessed as lag time at 20 uM measured every 5 mins for 24 hrs by turbidometric analysis (reference value: 300 min); type: functional; details: time hrs <=24; method in brief: as §1
# Escherichia coli [25] = experiment: Growth inhibition of Escherichia coli 0147:K89:K88 assessed as lag time at 10 uM measured every 5 mins for 24 hrs by turbidometric analysis (reference value: 300 min); type: functional; details: time hrs <=24; method in brief: as §1
# Escherichia coli [26] = experiment: Growth inhibition of Escherichia coli 0147:K89:K88 assessed as lag time at 5 uM measured every 5 mins for 24 hrs by turbidometric analysis (reference value: 300 min); type: functional; details: time hrs <=24; method in brief: as §1
# Escherichia coli [27] = experiment: Growth inhibition of Escherichia coli DSM 2840 assessed as doubling time at 500 uM measured every 5 mins for 24 hrs by turbidometric analysis (reference value: 31.6 +/- 0.8 min); type: functional; details: time hrs <=24; method in brief: as §1
# Escherichia coli [28] = experiment: Growth inhibition of Escherichia coli DSM 2840 assessed as doubling time at 200 uM measured every 5 mins for 24 hrs by turbidometric analysis (reference value: 31.6 +/- 0.8 min); type: functional; details: time hrs <=24; method in brief: as §1
# Escherichia coli [29] = experiment: Growth inhibition of Escherichia coli DSM 2840 assessed as doubling time at 100 uM measured every 5 mins for 24 hrs by turbidometric analysis (reference value: 31.6 +/- 0.8 min); type: functional; details: time hrs <=24; method in brief: as §1
# Escherichia coli [30] = experiment: Growth inhibition of Escherichia coli DSM 2840 assessed as doubling time at 50 uM measured every 5 mins for 24 hrs by turbidometric analysis (reference value: 31.6 +/- 0.8 min); type: functional; details: time hrs <=24; method in brief: as §1
# Escherichia coli [31] = experiment: Growth inhibition of Escherichia coli DSM 2840 assessed as doubling time at 20 uM measured every 5 mins for 24 hrs by turbidometric analysis (reference value: 31.6 +/- 0.8 min); type: functional; details: time hrs <=24; method in brief: as §1
# Escherichia coli [32] = experiment: Growth inhibition of Escherichia coli DSM 2840 assessed as doubling time at 10 uM measured every 5 mins for 24 hrs by turbidometric analysis (reference value: 31.6 +/- 0.8 min); type: functional; details: time hrs <=24; method in brief: as §1
# Escherichia coli [33] = experiment: Growth inhibition of Escherichia coli DSM 2840 assessed as doubling time at 5 uM measured every 5 mins for <=24 hrs by turbidometric analysis (reference value: 31.6 +/- 0.8 min); type: functional; details: time hrs <=24; method in brief: as §1
# Escherichia coli [34] = experiment: Growth inhibition of Escherichia coli 0147:K89:K88 assessed as doubling time at 500 uM measured every 5 mins for 24 hrs by turbidometric analysis (reference value: 34.1 +/- 0.5 min); type: functional; details: time hrs <=24; method in brief: as §1
# Escherichia coli [35] = experiment: Growth inhibition of Escherichia coli 0147:K89:K88 assessed as doubling time at 200 uM measured every 5 mins for 24 hrs by turbidometric analysis (reference value: 34.1 +/- 0.5 min); type: functional; details: time hrs <=24; method in brief: as §1
# Escherichia coli [36] = experiment: Growth inhibition of Escherichia coli 0147:K89:K88 assessed as doubling time at 100 uM measured every 5 mins for 24 hrs by turbidometric analysis (reference value: 34.1 +/- 0.5 min); type: functional; details: time hrs <=24; method in brief: as §1
# Escherichia coli [37] = experiment: Growth inhibition of Escherichia coli 0147:K89:K88 assessed as doubling time at 50 uM measured every 5 mins for 24 hrs by turbidometric analysis (reference value: 34.1 +/- 0.5 min); type: functional; details: time hrs <=24; method in brief: as §1
# Escherichia coli [38] = experiment: Growth inhibition of Escherichia coli 0147:K89:K88 assessed as doubling time at 20 uM measured every 5 mins for 24 hrs by turbidometric analysis (reference value: 34.1 +/- 0.5 min); type: functional; details: time hrs <=24; method in brief: as §1
# Escherichia coli [39] = experiment: Growth inhibition of Escherichia coli 0147:K89:K88 assessed as doubling time at 10 uM measured every 5 mins for 24 hrs by turbidometric analysis (reference value: 34.1 +/- 0.5 min); type: functional; details: time hrs <=24; method in brief: as §1
# Escherichia coli [40] = experiment: Growth inhibition of Escherichia coli 0147:K89:K88 assessed as doubling time at 5 uM measured every 5 mins for 24 hrs by turbidometric analysis (reference value: 34.1 +/- 0.5 min); type: functional; details: time hrs <=24; method in brief: as §1
smiles,measurement,setting,value
O=C1OC[C@H]2OC(=O)c3cc(O)c(O)c(O)c3-c3c(O)c(O)c(O)c4c3C(=O)O[C@H]([C@H]3OC(=O)c5c-4c(O)c(O)c(O)c5[C@@H]3O)[C@@H]2OC(=O)c2cc(O)c(O)c(O)c2-c2c1cc(O)c(O)c2O,Activity,IPEC-J2 [1],Active
O=C(O[C@@H]1COC(=O)c2cc(O)c(O)c(O)c2-c2c(cc(O)c(O)c2O)C(=O)O[C@H]1[C@@H]1OC(=O)c2cc(O)c(O)c(O)c2-c2c(O)c(O)c(O)c3c2C(=O)O[C@H]1[C@@H]3O)c1cc(O)c(O)c(O)c1Oc1cc2c(c(O)c1O)-c1c(cc(O)c(O)c1O)C(=O)OC[C@H]1OC(=O)c3cc(O)c(O)c(O)c3-c3c(O)c(O)c(O)c4c3C(=O)O[C@H]([C@H]3OC(=O)c5c-4c(O)c(O)c(O)c5[C@@H]3O)[C@@H]1OC2=O,Activity,IPEC-J2 [2],Active
same,Activity,IPEC-J2 [1],Active
O=C1OC[C@H]2OC(=O)c3cc(O)c(O)c(O)c3-c3c(O)c(O)c(O)c4c3C(=O)O[C@H]([C@H]3OC(=O)c5c-4c(O)c(O)c(O)c5[C@H]3O)[C@@H]2OC(=O)c2cc(O)c(O)c(O)c2-c2c1cc(O)c(O)c2O [CASTALAGIN],MIC,Escherichia coli [3],533 µM
same,MIC,Escherichia coli [4],705 µM
same,MIC,Escherichia coli [5],705 µM
same,MIC,Escherichia coli [6],705 µM
same,MIC,Escherichia coli [7],705 µM
same,MIC,Escherichia coli [8],705 µM
same,MIC,Escherichia coli [9],705 µM
same,MIC,Escherichia coli [10],705 µM
same,Activity,IPEC-J2 [1],Active
same,inhibition at 100 µM,Escherichia coli [11],37.7%
same,MIC,Escherichia coli [12],500 µM
same,Time,Escherichia coli [13],>1440 min
same,Time,Escherichia coli [14],870 min
same,Time,Escherichia coli [15],515 min
same,Time,Escherichia coli [16],422 min
same,Time,Escherichia coli [17],320 min
same,Time,Escherichia coli [18],347 min
same,Time,Escherichia coli [19],322 min
same,Time,Escherichia coli [20],>1440 min
same,Time,Escherichia coli [21],722 min
same,Time,Escherichia coli [22],647 min
same,Time,Escherichia coli [23],502 min
same,Time,Escherichia coli [24],380 min
same,Time,Escherichia coli [25],310 min
same,Time,Escherichia coli [26],317 min
same,Time,Escherichia coli [27],>1440 min
same,Time,Escherichia coli [28],56.8 min
same,Time,Escherichia coli [29],42.9 min
same,Time,Escherichia coli [30],43 min
same,Time,Escherichia coli [31],38.1 min
same,Time,Escherichia coli [32],34.9 min
same,Time,Escherichia coli [33],33.4 min
same,Time,Escherichia coli [34],>1440 min
same,Time,Escherichia coli [35],35.9 min
same,Time,Escherichia coli [36],36.6 min
same,Time,Escherichia coli [37],45.3 min
same,Time,Escherichia coli [38],45.6 min
same,Time,Escherichia coli [39],34.3 min
same,Time,Escherichia coli [40],36.8 min
